Assay [1] relates to MCF7. The assay can be described thus: Cytotoxicity against human MCF7 cells assessed as growth inhibition at 100 uM after 72 hrs by MTT assay. The class given is functional. The note with it: MCF7, 72 h. The method in brief:
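MCF-7 cells in RPMI 1640 with 10% fetal bovine serum, plated at 10⁴ cells/well. Compounds in DMSO diluted into medium at 0.1–100 and incubated 72 h at 37 °C, 5% CO₂. Doxorubicin served as positive control and 0.6% DMSO as negative control. MTT for 4 h; formazan dissolved in 2-propanol/DMSO/HCl (30:20:2); read at 570 nm. Inhibition percentage at the highest concentration.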
For orientation: Tetrazolium assays rely on reduction of a dye to a coloured formazan, in cell work by metabolically active cells.

For assay [2], the system named is Jurkat. The assay can be described thus: Cytotoxicity against human Jurkat cells assessed as growth inhibition at 100 uM after 48 hrs by MTT assay. The class given is functional. The method in brief: (§1)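 Jurkat and Raji cells in RPMI 1640 with 10% fetal bovine serum, plated at 10⁴ cells/well. Compounds in DMSO diluted into medium, tested at 0.1–100. Exposure 48 h at 37 °C, 5% CO₂. Doxorubicin positive control; 0.6% DMSO negative control. MTT added for a further 4 h; formazan dissolved in 2-propanol/DMSO/HCl (30:20:2); A570. Inhibition percentage taken at the top concentration.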

The subject of assay [3] is Raji. The assay can be described thus: Cytotoxicity against human Raji cells assessed as growth inhibition at 100 uM after 48 hrs by MTT assay. Format: functional. The method in brief:
as §1

Assay [4] has as its system Raji. The assay can be described thus: Cytotoxicity against human Raji cells after 48 hrs by MTT assay. Format: functional, cell-based. An outline of the steps: (§2)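 Cells were grown in RPMI 1640 with 10% fetal bovine serum and plated at 10⁴ cells/well. Compounds were dissolved in DMSO, diluted in medium, and tested at 0.1, 1, 10, 25, 50, 75 and 100. Incubation was at 37 °C in 5% CO₂ for 48 h (Jurkat, Raji) or 72 h (MCF-7). Controls were doxorubicin (positive) and 0.6% DMSO (negative). MTT was added for a further 4 h, formazan was dissolved in 2-propanol/DMSO/HCl (30:20:2), and absorbance was read at 570 nm.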

Assay [5] relates to Jurkat. The assay can be described thus: Cytotoxicity against human Jurkat cells after 48 hrs by MTT assay. Format: functional, cell-based. An outline of the steps:
as §2

The subject of assay [6] is MCF7. The assay can be described thus: Cytotoxicity against human MCF7 cells after 72 hrs by MTT assay. Format: functional, cell-based. Particulars: MCF7, 72 h. An outline of the steps: as §2

One may read the inhibition as how much of the control response was suppressed. As usually defined, the IC50 is the concentration that gives 50% inhibition.

For `CCOP(=O)(OCC)C(Nc1ccc(Cc2ccc(NC(c3cc(OC)c(OC)c(OC)c3)P(=O)(OCC)OCC)cc2)cc1)c1cc(OC)c(OC)c(OC)c1` (stereo not given), the inhibition at 100 µM came out at 3.5% with MCF7 [1], 20.1% with Jurkat [2] and 0% with Raji [3].
With `CCOP(=O)(OCC)C(Nc1ccc(Cc2ccc(NC(c3ccc(N(C)C)cc3)P(=O)(OCC)OCC)cc2)cc1)c1ccc(N(C)C)cc1` (stereo not given), the inhibition at 100 µM was 12.7% in the assay on MCF7 [1], 17.8% in the assay with Jurkat [2] and 0.78% with Raji [3].
Turning to `CCOP(=O)(OCC)C(Nc1ccc(S(=O)(=O)c2ccc(NC(c3ccc(O)c(OC)c3)P(=O)(OCC)OCC)cc2)cc1)c1ccc(O)c(OC)c1` (stereo not given), the inhibition at 100 µM stood at 16.6% with MCF7 [1], 15.6% in the assay with Jurkat [2] and 0% in the assay with Raji [3].
The matching figures for `CCOP(=O)(OCC)C(Nc1ccc(Cc2ccc(NC(c3ccccc3)P(=O)(OCC)OCC)cc2)cc1)c1ccccc1` (stereo not given): 13.9%, 28% and 6.41%.
Take `CCOP(=O)(OCC)C(Nc1nc2[nH]cnc2c(=O)[nH]1)c1ccc(C(Nc2nc3[nH]cnc3c(=O)[nH]2)P(=O)(OCC)OCC)cc1` (stereo not given): the figures for the inhibition at 100 µM in the assay with MCF7 [1], in the assay with Jurkat [2] and in the assay on Raji [3] were 12.7%, 0% and 64.8%, respectively.
For `CCOP(=O)(OCC)C(Nc1ccc(C(=O)c2ccc(NC(c3ccccc3)P(=O)(OCC)OCC)cc2)cc1)c1ccccc1` (stereo not given), the inhibition at 100 µM in the assay on MCF7 [1] is 10.2%; with Jurkat [2] it was 15.8%; with Raji [3], 0%.
The matching figures for `CCOP(=O)(OCC)C(Nc1ccc(Oc2ccc(NC(c3ccccc3)P(=O)(OCC)OCC)cc2)cc1)c1ccccc1` (stereo not given): 0%, 6.84% and 0%.
`CCOP(=O)(OCC)C(Nc1ccc(Cc2ccc(NC(c3ccc(O)c(OC)c3)P(=O)(OCC)OCC)cc2)cc1)c1ccc(O)c(OC)c1` (stereo not given): the inhibition at 100 µM with MCF7 [1] was determined as 29.1%; in the assay on Jurkat [2] it was 40.1%; with Raji [3] it was 56.2%. This compound also gave an IC50 in the assay on Raji [4] of 58.6 µM.
Turning to `CCOP(=O)(OCC)C(Nc1ccc(Cc2ccc(NC(c3ccc([N+](=O)[O-])cc3)P(=O)(OCC)OCC)cc2)cc1)c1ccc([N+](=O)[O-])cc1` (stereo not given), the figures for the inhibition at 100 µM in the assay on MCF7 [1], in the assay with Jurkat [2] and with Raji [3] were 12.2%, 10.7% and 0%, respectively.
Take `CCOP(=O)(OCC)C(NCCc1c[nH]c2ccccc12)c1ccc(C(NCCc2c[nH]c3ccccc23)P(=O)(OCC)OCC)cc1` (stereo not given): the inhibition at 100 µM in the assay with MCF7 [1] came to 54.2%; in the assay with Jurkat [2] it was 68.4%; with Raji [3], 64.8%. Further, the figures for the IC50 in the assay on Raji [4], in the assay on Jurkat [5] and in the assay with MCF7 [6] were 45.2 µM, 24.3 µM and 67.5 µM, respectively.
On to `CCOP(=O)(OCC)C(Nc1ccccc1)c1ccc(C(Nc2ccccc2)P(=O)(OCC)OCC)cc1` (stereo not given), for which the inhibition at 100 µM in the assay on MCF7 [1] is 25.4%; with Jurkat [2], 36.8%; with Raji [3], 27.2%.
For the compound `COc1cccc2c1C(=O)c1c(O)c3c(c(O)c1C2=O)C[C@@](O)(C(=O)CO)C[C@@H]3O[C@H]1C[C@H](N)[C@H](O)[C@H](C)O1` [DOXORUBICIN], the inhibition at 100 µM in the assay on MCF7 [1] amounted to 65.5%; in the assay on Jurkat [2], 82.3%; in the assay on Raji [3], 66.7%.

Values taken from ChEMBL document CHEMBL1155977, “Design and one-pot synthesis of alpha-aminophosphonates and bis(alpha-aminophosphonates) by iron(III) chloride and cytotoxic activity” (Eur J Med Chem, 2009).
